Source: PubChem BioAssay
VIM-2 inhibitor – blocks Pseudomonas aeruginosa VIM-2 metallo-beta-lactamase | 0.89% of 290,000 active | purified VIM-2, nitrocefin hydrolysis, epi-absorbance fluorescence | inhibition, % at 5.6 µM | AID 1527;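 active = inhibition above the mean of all tested compounds plus 3 SD, cutoff set per screening run, cut at about 7.5% in these data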;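 note: red hydrolysis product quenches plate fluorescence so inhibitors raise well fluorescence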
m5-HT2A agonist – agonists of mouse serotonin 5-HT2A receptor (HTR2A). AID 624169. P35363. activation, % at 7.6 µM. 0.66% of 360,000 active. CHO-K1 mHTR2A beta-arrestin complementation, luminescence; percent of 30 µM serotonin response;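 active = activation above a run cutoff, the mean activation of all tested compounds plus 3 SD, cut at about 14% in these data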
dFosB activator – activators of mouse delta FosB homodimer; P13346; purified delta FosB, TAMRA-CDK5 oligo fluorescence polarization; percent of positive-control signal above neutral wells; activation, % at 25 µM; 0.99% of 340,000 active;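 active = mean activation above about 17%, with every replicate also reaching it, limit read from the data, passing the limit was not always enough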
Target sequence (P13346 whole entry, looked up): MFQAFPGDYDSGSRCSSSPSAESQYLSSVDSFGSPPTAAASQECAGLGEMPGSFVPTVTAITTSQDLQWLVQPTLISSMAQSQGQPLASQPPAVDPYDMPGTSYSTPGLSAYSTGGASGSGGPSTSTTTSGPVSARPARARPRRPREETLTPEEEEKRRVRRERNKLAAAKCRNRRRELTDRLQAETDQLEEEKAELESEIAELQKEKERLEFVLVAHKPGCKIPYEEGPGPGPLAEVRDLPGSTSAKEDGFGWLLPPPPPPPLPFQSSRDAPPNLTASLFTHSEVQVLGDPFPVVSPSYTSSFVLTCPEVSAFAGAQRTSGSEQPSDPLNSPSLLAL
IMP-1 inh – blocks Pseudomonas aeruginosa IMP-1 metallo-beta-lactamase | purified IMP-1, nitrocefin hydrolysis, epi-absorbance fluorescence | inhibition, % at 5.6 µM | 0.45% of 290,000 active | AID 1556;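 active = inhibition above the mean plus 3 SD of all compounds in the same screening run, cut at about 4.5% in these data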
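Material – recombinant IMP-1 enzyme, purified · Amount – IMP-1 0.2 nM before substrate addition · Medium – HEPES buffer pH 7.1 with ZnSO4 and Brij 35 · Timing – 25 °C, 15 min preincubation, 25 min reaction · Measured by – plate fluorescence quenching by hydrolysis product, ex 480/em 530 nm · Read-out – percent enzyme inhibition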
Of the large screens only hits and unclear results are named; the others gave an inactive call. Compounds with a hit are over-represented: about 2.5% of the library has one in this group of screens.

CCOc1cc(/C=N/NC(=O)Cc2ccc(C(F)(F)F)cc2[N+](=O)[O-])ccc1O	none
CCN(C(=O)C(C)N1C(=O)/C(=C/c2ccco2)SC1=S)C1CCS(=O)(=O)C1 (stereo not drawn)	IMP-1 inh 7.8
Cc1ccc(Nc2nc(N)c([N+](=O)[O-])c(NCc3ccco3)n2)cc1	none
COC(=O)C(C(=O)OC)c1ncc(C(F)(F)F)cc1Cl	none
CCc1ccc(NC(=O)CSC2=C(C#N)C(c3ccc4c(c3)OCO4)CC(=O)N2)cc1 (stereo not drawn)	none
c1ccc(-c2nnc3sc(-c4ccncc4)nn23)cc1	VIM-2 inhibitor 9.0
O=C(NC1CCCc2ccccc21)C1CCCN(S(=O)(=O)c2cnc[nH]2)C1 (stereo not drawn)	none
O=C(NN1C(=O)C2C(c3ccccc3)C=CC(c3ccccc3)C2C1=O)c1ccncc1 (stereo not drawn)	IMP-1 inh 11.9
Cc1nn(-c2ccccc2)c(OC(=O)c2cccs2)c1S(=O)(=O)c1ccc([N+](=O)[O-])cc1	IMP-1 inh 4.8
Cc1ccc(/C=C2/SC(=S)N(C3CCCCC3)C2=O)o1	none
COc1ccc(C2=Nc3ccccc3N(C(=O)c3cccnc3)C2C(=O)NC2CCCC2)cc1 (stereo not drawn)	none (no result: VIM-2 inhibitor, dFosB activator, IMP-1 inh)
O=C(OCC(=O)N1CCN(C(=O)c2ccco2)CC1)c1cc(-c2ccccc2)nc2ccccc12	VIM-2 inhibitor 11
CCOC(=O)c1ccsc1NC(=O)c1ccco1	VIM-2 inhibitor 9.1
COc1ccc(O)c(/C=N/NC(=S)Nc2cccc(S(=O)(=O)N(C)C)c2)c1	VIM-2 inhibitor 11
O=C(COC(=O)c1cc(Br)ccc1O)NNC(=O)c1cccs1	dFosB activator 29 (no result: VIM-2 inhibitor, IMP-1 inh)
Cc1ccc(NC(=O)c2cc3c(s2)CCCC3)cc1S(=O)(=O)Nc1ccccc1Cl	none
COc1cc2nc(Nc3ccc(C)c(Cl)c3)nc(N)c2cc1OC	dFosB activator 59.5
CN(C)c1ccc(C=c2c3ccccc3n3c2cc(-c2ccccc2)[n+]3C)cc1	dFosB activator 100.1 (no result: VIM-2 inhibitor, IMP-1 inh)
C=C1CC[C@@H]2[C@](C)(CO)[C@H](O)CC[C@@]2(C)[C@@H]1C/C=C1/C(=O)OCC1O (stereo partly drawn)	none (no result: VIM-2 inhibitor, IMP-1 inh)
Cc1c(C(=O)NCc2cccs2)oc2ccc(Br)cc12	IMP-1 inh 5.3
Cc1ccc(CNC(=O)c2cc(S(=O)(=O)N3CCCCC3)ccc2N2CCOCC2)cc1	none (no result: VIM-2 inhibitor, IMP-1 inh)
Cc1ccc(NC(=O)c2ncn(CCCN(CCCn3cnc(C(=O)Nc4ccc(C)c(C)c4)n3)Cc3ccc4[nH]ccc4c3)n2)cc1C	dFosB activator 77.0 (no result: VIM-2 inhibitor, IMP-1 inh)
O=C(Nc1nn[nH]n1)C12CC3CC(CC(C3)C1)C2	VIM-2 inhibitor 9.0
CCOC(=O)N1CCN(C(=S)NC(=O)c2cncc(Br)c2)CC1	IMP-1 inh 5.4
Oc1c(Br)cc(Br)cc1CNc1cccc2cccnc12	IMP-1 inh 16.4
Cc1cc(C)nc(NC(=S)Nc2ccccc2)n1	none
Cc1c(O)ccc2c3c(c(=O)oc12)CCCC3	VIM-2 inhibitor 10
CCNC(=O)C1(C)CCN(C(=O)c2cccc(Cl)c2)C1 (stereo not drawn)	none (no result: VIM-2 inhibitor, dFosB activator, IMP-1 inh)
CC(C)c1ccc(S(=O)(=O)/N=C2/C=C(Sc3ncn[nH]3)C(=O)c3ccccc32)cc1	none
CSc1nc2ccc(NC(=O)c3ccc(F)c(F)c3)cc2s1	none
COc1ccccc1CNC(=O)c1sccc1-c1ccccc1	none
O=C(O)CCC(=O)N1N=C(c2ccc(Br)cc2)CC1c1cccs1 (stereo not drawn)	VIM-2 inhibitor 7.9
COc1cc(/C=C2\N=C(c3ccccc3)OC2=O)ccc1OC(C)=O	none
CCN(CC)CCCOc1nc(C)nc2c1oc1ccccc12	VIM-2 inhibitor 31
O=C1NC(c2ccccc2)(C(F)(F)F)SC2=NCCCN12 (stereo not drawn)	none
O=S(=O)(NC1CC(NS(=O)(=O)OCC(Cl)(Cl)Cl)C2CCCCC12)OCC(Cl)(Cl)Cl (stereo not drawn)	m5-HT2A agonist 15.4
COC(=O)c1ccc(C2c3[nH]c4ccccc4c3C[C@H]3C(=O)N(C4CC4)CC(=O)N23)cc1 (stereo partly drawn)	none
COc1cccc(/C=N/NC(=S)Nc2cccc(C(=O)O)c2)c1	VIM-2 inhibitor 9.1
Cc1ccc2cc(C#N)c(SCC(=O)NNC(=O)Cc3ccccc3)nc2c1	none
COc1ccccc1C1CC(c2ccccc2)=NN1S(=O)(=O)c1ccccc1 (stereo not drawn)	none
COc1ccc(Nc2cc(C)nc3ncnn23)cc1Cl	VIM-2 inhibitor 9.4
O=C(COC(=O)c1cc(S(=O)(=O)Nc2ccccc2Cl)ccc1O)Nc1ccc(F)c(F)c1F	dFosB activator 25 (no result: VIM-2 inhibitor, IMP-1 inh)
COC(=O)c1sccc1NC(=O)C1CC(C)=C(C)CC1C(=O)O (stereo not drawn)	VIM-2 inhibitor 8.4
Cc1ccc(C(=O)NCCC(=O)Nc2ccccc2C)cc1	none
COC(=O)c1cccc(NC(=O)CSc2nnc(C)o2)c1	IMP-1 inh 7.5
O=C(NC(=S)Nc1nc(-c2ccccc2)cs1)c1cccnc1	none
CCOc1ccc(C2c3[nH]c4ccccc4c3C[C@H]3C(=O)N(C4CC4)CC(=O)N23)cc1OC (stereo partly drawn)	none
C#CCn1c(=NC(=O)c2ccccc2[N+](=O)[O-])sc2cc(S(C)(=O)=O)ccc21	dFosB activator 33.4
NC(=O)C1CCN(S(=O)(=O)c2cccc(C(=O)O)c2)CC1	IMP-1 inh 32
Cc1cc(OCC(=O)NC2CCN(Cc3ccccc3)CC2)c2c(C)cc(=O)oc2c1	VIM-2 inhibitor 9.3
CC(=O)c1c2c3c(c(Br)ccc3n(C)c1=O)C(=O)c1ccccc1-2	VIM-2 inhibitor 31, IMP-1 inh 6.7
COc1ccc(N2CCN(C(CNC(=O)C(=O)NCCCn3ccnc3)c3cccnc3)CC2)cc1 (stereo not drawn)	IMP-1 inh 5.6
COc1ccc(S(=O)(=O)N2CCN(C(=O)COc3ccc(C)c(C)c3)CC2)cc1OC	none
Cc1c(C)c2ccc(OCC(=O)N3CCN(c4ccccc4)CC3)cc2oc1=O	none
O=C(CSCC(=O)OCC(=O)c1ccc(Br)cc1)Nc1ccc(Br)cc1	none
Cc1c(NC(=O)COC(=O)c2cc3c4ccccc4n(C)c3s2)c(=O)n(-c2ccccc2)n1C	IMP-1 inh 4.8
CCc1cccc(NC(=O)CCc2nc3sc4c(c3c(=O)[nH]2)CCCC4)c1	none (no result: VIM-2 inhibitor, IMP-1 inh)
COc1cc(/C=C/c2sc3ccccc3[n+]2CCCS(=O)(=O)[O-])ccc1O	dFosB activator 241
COc1ccc(CNC(=O)C/C(C)=N/NC(=O)COc2ccccc2)cc1	none
Nc1nc2c3ccccc3nc(C3CC3)n2n1	VIM-2 inhibitor 8.2
Cc1ccc(S(=O)(=O)N(C)c2nc3ccccc3[nH]c2=S)cc1	IMP-1 inh 8.7
CCN(CC)CCOc1nc(C)nc2c1oc1ccccc12	VIM-2 inhibitor 8.6
CN(/N=C/c1cc(Br)cc(Br)c1O)c1ccccc1	IMP-1 inh 8.3
